# According to ChEMBL document CHEMBL1141590, “Development of peptidomimetics with a vinyl sulfone warhead as irreversible falcipain-2 inhibitors” (J Med Chem, 2008):
# Columns and labels:
# Falcipain 2 = target: T1, Falcipain 2 (Plasmodium falciparum, UniProt Q9N6S8); experiment: (§1) Inhibition of Plasmodium falciparum recombinant falcipain-2
# T1 sequence (Q9N6S8 whole entry): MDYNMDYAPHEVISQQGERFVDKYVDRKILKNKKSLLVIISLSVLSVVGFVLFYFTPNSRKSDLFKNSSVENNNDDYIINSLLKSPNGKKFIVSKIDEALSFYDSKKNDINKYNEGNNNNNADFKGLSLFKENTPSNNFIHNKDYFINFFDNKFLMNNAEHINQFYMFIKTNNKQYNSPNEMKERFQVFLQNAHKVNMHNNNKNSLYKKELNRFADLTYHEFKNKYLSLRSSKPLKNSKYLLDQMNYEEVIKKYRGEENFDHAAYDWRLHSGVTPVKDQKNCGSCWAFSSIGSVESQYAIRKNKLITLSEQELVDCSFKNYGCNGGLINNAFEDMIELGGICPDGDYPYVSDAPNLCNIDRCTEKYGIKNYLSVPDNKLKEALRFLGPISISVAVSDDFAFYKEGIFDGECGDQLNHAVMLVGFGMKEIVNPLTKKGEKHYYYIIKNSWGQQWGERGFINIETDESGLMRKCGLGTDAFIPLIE
# How it was run: (§2)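 Recombinant FP-2 in 100 mM sodium acetate pH 5.5, 10 mM DTT; Cbz-Phe-Arg-AMC 32 µM, fluorescence (ex 365/em 460 nm) monitored continuously 20 min at room temperature. Seven inhibitor levels within 0–10 µM; kobs from progress-curve fits, hyperbolic fit gave kinac and Kiapp, corrected with Km 21.5 µM; k2nd = kinac/Kinac. Two independent runs, each in duplicate.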
# [1] = target: T2, Falcipain 2 (Plasmodium falciparum) (UniProt Q9N6S8); experiment: as §1; how it was run: as §2
# T2 sequence (whole entry): T1 sequence (Q9N6S8 whole entry)
# Cathepsin B = Cathepsin B (Homo sapiens, UniProt P07858); experiment: Inhibition of human cathepsin B
# How it was run: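 Cathepsin B continuous progress-curve assay with Cbz-Phe-Arg-AMC at 80 µM; Kiapp corrected to zero substrate using Km 150 µM to give Kinac. Two independent runs, each in duplicate.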
# Procathepsin L = Procathepsin L (Homo sapiens, UniProt P07711); experiment: Inhibition of human cathepsin L
# How it was run: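 Cathepsin L continuous progress-curve assay with Cbz-Phe-Arg-AMC at 5 µM; Kiapp corrected to zero substrate using Km 6.5 µM to give Kinac. Two independent runs, each in duplicate.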
# Plasmodium falciparum = experiment: Antiplasmodial activity against Plasmodium falciparum 3D7 after 72 hrs in Malstat assay; format: functional, organism-based; details: 3D7, 72 h
# How it was run: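 Synchronized ring-stage P. falciparum 3D7 plated at 1% parasitemia with compounds (in DMSO) at 1 nM–100 µM; 0.5% v/v DMSO alone as negative control. Cultured in vitro 72 h, then viability read by Malstat assay (parasite lactate dehydrogenase activity); dose-dependent effect quantified.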
compound,measurement,setting,value
O=C(CN1C(=O)[C@@H](COC(=O)Nc2ccc(Cl)cc2C(F)(F)F)N=C(c2ccccc2)c2ccccc21)N[C@H](/C=C/S(=O)(=O)c1ccccc1)CCc1ccccc1,Ki,Falcipain 2,600 nM
same,Kinact,[1],0.11 min⁻¹
same,Ki,Cathepsin B,3.1 µM
same,Kinact,Cathepsin B,0.039 min⁻¹
same,Ki,Procathepsin L,7 µM
same,Kinact,Procathepsin L,0.12 min⁻¹
same,IC50,Plasmodium falciparum,9.2 µM
CS(=O)(=O)/C=C/[C@H](CCc1ccccc1)NC(=O)CN1C(=O)[C@@H](COC(=O)Nc2ccc(Cl)cc2C(F)(F)F)N=C(c2ccccc2)c2ccccc21,IC50,Falcipain 2,8 µM
same,Ki,Falcipain 2,390 nM
same,Kinact,[1],0.16 min⁻¹
same,Ki,Cathepsin B,14.5 µM
same,Kinact,Cathepsin B,0.064 min⁻¹
same,IC50,Plasmodium falciparum,55.4 µM
COc1ccc(S(=O)(=O)/C=C/[C@H](CCc2ccccc2)NC(=O)CN2C(=O)[C@@H](COC(=O)Nc3ccc(Cl)cc3C(F)(F)F)N=C(c3ccccc3)c3ccccc32)cc1,Ki,Falcipain 2,53 nM
same,Kinact,[1],0.034 min⁻¹
same,Ki,Cathepsin B,3.3 µM
same,Kinact,Cathepsin B,0.045 min⁻¹
same,IC50,Plasmodium falciparum,59.6 µM
O=C(CN1C(=O)[C@@H](COC(=O)Nc2ccc(Cl)cc2C(F)(F)F)N=C(c2ccccc2)c2ccccc21)N[C@H]1CC(=O)OC1O (some centres not stated),IC50,Falcipain 2,8 µM
CS(=O)(=O)/C=C/CNC(=O)CN1C(=O)[C@@H](COC(=O)Nc2ccc(Cl)cc2C(F)(F)F)N=C(c2ccccc2)c2ccccc21,IC50,Falcipain 2,8 µM
same,Ki,Falcipain 2,370 nM
same,Kinact,[1],0.059 min⁻¹
same,Ki,Cathepsin B,11 µM
same,Kinact,Cathepsin B,0.048 min⁻¹
same,IC50,Plasmodium falciparum,18.1 µM
CCS(=O)(=O)/C=C/CNC(=O)CN1C(=O)[C@@H](COC(=O)Nc2ccc(Cl)cc2C(F)(F)F)N=C(c2ccccc2)c2ccccc21,IC50,Falcipain 2,8 µM
same,Ki,Falcipain 2,110 nM
same,Kinact,[1],0.027 min⁻¹
same,Ki,Cathepsin B,4.3 µM
same,Kinact,Cathepsin B,0.039 min⁻¹
same,IC50,Plasmodium falciparum,56.6 µM
CCS(=O)(=O)/C=C/[C@H](CCc1ccccc1)NC(=O)CN1C(=O)[C@@H](COC(=O)Nc2ccc(Cl)cc2C(F)(F)F)N=C(c2ccccc2)c2ccccc21,Ki,Falcipain 2,320 nM
same,Kinact,[1],0.1 min⁻¹
same,Ki,Cathepsin B,4.4 µM
same,Kinact,Cathepsin B,0.045 min⁻¹
same,Ki,Procathepsin L,13.5 µM
same,Kinact,Procathepsin L,0.1 min⁻¹
same,IC50,Plasmodium falciparum,9.1 µM
CC(C)C[C@H](NC(=O)[C@H]1O[C@@H]1C(=O)O)C(=O)NCCCCN=C(N)N [E-64],Ki,Falcipain 2,290 nM
same,Kinact,[1],0.46 min⁻¹
same,IC50,Plasmodium falciparum,5.3 µM
O=C(CN1C(=O)[C@@H](COC(=O)Nc2ccc(Cl)cc2C(F)(F)F)N=C(c2ccccc2)c2ccccc21)NC/C=C/S(=O)(=O)c1ccccc1,IC50,Falcipain 2,8 µM
same,Ki,Falcipain 2,140 nM
same,Kinact,[1],0.033 min⁻¹
same,Ki,Cathepsin B,4.6 µM
same,Kinact,Cathepsin B,0.047 min⁻¹
same,Ki,Procathepsin L,21.9 µM
same,Kinact,Procathepsin L,0.16 min⁻¹
same,IC50,Plasmodium falciparum,23.1 µM
COc1ccc(S(=O)(=O)/C=C/CNC(=O)CN2C(=O)C(COC(=O)Nc3ccc(Cl)cc3C(F)(F)F)N=C(c3ccccc3)c3ccccc32)cc1 (configuration not stated),IC50,Falcipain 2,8 µM
same,Ki,Falcipain 2,120 nM
same,Kinact,[1],0.031 min⁻¹
same,Ki,Cathepsin B,5.9 µM
same,Kinact,Cathepsin B,0.059 min⁻¹
same,Ki,Procathepsin L,14 µM
same,Kinact,Procathepsin L,0.1 min⁻¹
same,IC50,Plasmodium falciparum,> 100 µM
